HEK293 NFkB inh – inhibitors of the PMA/ionomycin-induced NF-kB reporter in HEK293 cells; HEK-293 NF-kB luciferase reporter, luminescence; inhibition, % at 3 µM; 62,000 compounds, 0.21% hits; AID 465;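 active = inhibition above the mean of all tested compounds plus 3 SD, cut at about 40% in these data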;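 also: 0% = stimulated DMSO wells and 100% = 10 µM reference inhibitor 5653914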
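System – HEK-293 cells with stable firefly luciferase reporter driven by four HIV NF-kB elements · Doses – one dose, 3 µM · Schedule – 1 h compound pre-incubation, 16 h PMA/ionomycin at 37 °C · Technique – luminescence from luciferase substrate reagent · Measure – percent inhibition normalized per plate to DMSO and reference-inhibitor controls · Replicates – tested once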
Cdc25B block – human M-phase inducer phosphatase 2 inhibition | P30305 | recombinant Cdc25B, OMFP fluorescence Ex485/Em525 | inhibition, %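 (compounds tested at 10 µM final in the well)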 | 65,000 compounds, 0.1% hits; in the data active = inhibition above about 50%
M1 antagonist – blocks the rat M1 muscarinic receptor response to acetylcholine; P08482; CHO-M1 cells, Fluo-4 calcium, ACh EC80 antagonist mode; stronger effect = lower value; B-score at 10 µM; 64,000 compounds, 3.4% hits; AID 628;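 active = calcium fluorescence response, raw or row-and-column corrected B-score, differing from the plate sample mean either way at a set confidence level, mostly lower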
Target sequence (P08482 whole entry, looked up): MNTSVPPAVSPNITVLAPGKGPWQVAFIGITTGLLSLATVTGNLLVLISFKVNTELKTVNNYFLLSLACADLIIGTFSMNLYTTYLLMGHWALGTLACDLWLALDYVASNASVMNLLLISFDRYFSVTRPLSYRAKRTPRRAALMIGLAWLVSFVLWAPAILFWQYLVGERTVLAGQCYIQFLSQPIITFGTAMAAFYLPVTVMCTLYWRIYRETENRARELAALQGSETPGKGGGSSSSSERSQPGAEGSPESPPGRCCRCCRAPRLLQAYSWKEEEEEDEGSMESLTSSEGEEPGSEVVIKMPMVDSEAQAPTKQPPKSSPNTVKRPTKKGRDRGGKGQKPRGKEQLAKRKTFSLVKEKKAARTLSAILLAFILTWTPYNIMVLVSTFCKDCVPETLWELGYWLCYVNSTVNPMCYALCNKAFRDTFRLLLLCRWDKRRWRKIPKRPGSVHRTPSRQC
M1 agonist – M1 muscarinic receptor agonism; CHO-M1 cells, Fluo-4 calcium fluorescence, agonist mode; stronger effect = higher value; B-score at 10 µM; 64,000 compounds, 3% hits; AID 626;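 active = fluorescence rise, raw or as B-score row- and column-corrected plate score, outside the 99.7% band of its plate's samples, either direction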
MKP-1 inh – blocks human MKP-1 phosphatase activity | P28562 | recombinant MKP-1, OMFP hydrolysis fluorescence | inhibition, %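 (compounds tested at a single concentration somewhere between 10 and 100 µM)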 | 65,000 compounds, 0.15% hits | AID 374;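 active = inhibition above about 50%, limit read from the data; inconclusive = inhibition over screen mean plus 3 SD, below that limit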;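 also: 0% = DMSO max control wells and 100% = wells with enzyme stopped by NaOH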
HER2 expr 66K – inhibitors of human Her2 kinase expression | AID 645 | 65,000 compounds, 0.69% hits | HER2 level % of control, % at 10 µM | SKBR-3 HER2 protein level, AlphaScreen, 18-24 h; stronger effect = lower value | P04626;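 active = HER2 level under 5% of the carrier-only control; inconclusive = no clear call, values can overlap the other calls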;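 also: 100% = DMSO carrier and 0% = 500 nM PU-H71 HSP90 inhibitor; lower value means stronger loss of Her2 protein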
M1 agonist conf – rat M1 muscarinic agonism, confirmation | fluorescence change (max-min) at 10 µM | AID 1488 | shares compounds with M1 agonist | CHO-M1 cells, Fluo-4 calcium fluorescence, agonist mode; actives lie on both sides | 1,700 compounds, 19% hits;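 active = fluorescence change differs from the solvent-only DMSO control mean at a set confidence level in both duplicate runs; inconclusive = differs from solvent-only control mean in just one of two runs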;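 also: an EC20 dose of acetylcholine follows compound addition during the same imaging run; raw fluorescence intensity difference in instrument units with no normalization to controls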
M4 agonist ctr – counter-screen for M1 agonists: activity at rat M4 receptor | shares compounds with M1 agonist | CHO M4/Gqi5 cells, Fluo-4 calcium fluorescence, agonist mode; actives lie on both sides | fluorescence change (max-min) at 10 µM | 1,700 compounds, 9% hits;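 active = fluorescence change differing from the plate's solvent-only control wells at 99.7% confidence in both duplicates, whether higher or lower; inconclusive = differs from solvent controls in only one of two duplicates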
* marks the source's active call; other numbers are inactive results; ? = inconclusive; · = no result shown. Most compounds without a hit are left out; they make up all but 6.8% or so of the library.

SMILES	HEK293 NFkB inh	Cdc25B block	M1 antagonist	M1 agonist	MKP-1 inh	HER2 expr 66K	M1 agonist conf	M4 agonist ctr
CC(C)c1cc(CN2CCN(CCC#N)CC2)cc(C(C)C)c1O	18	4	-0.12	27*	-3	157	14	-33
COCCn1c(=S)[nH]c2ccc(N(C)C)cc2c1=O	10	-7	-0.18	6.3*	34	67	34	-6.2
CCSc1nnc(NC(=O)c2cccs2)s1	-15	-11	0.29	0.43	8	87	·	·
O=C(O)CCN1C(=O)C(=C2CCCCCC2)SC1=S	21	15	-0.029	0.0022	-11	117	·	·
Cn1c(SCC2CCCCC2)nnc1-c1ccncc1	3	-8	0.11	0.056	-6	105	·	·
CCCN1Cc2cccc(C(=O)N3CCN(c4cc(Cl)ccc4C)CC3)c2C1=O	21	-12	-0.016	2.3*	21	70	?	-40
CN(C)CCNC(=O)COc1cccc(Cl)c1	5	-6	0.72	-0.031	3	91	·	·
COc1ccc(C2=[N+]([O-])C(C)(C)N(O)C2(C)C)cc1	13	3	0.58	1.2	5	79	·	·
Cc1ccc(NC(=O)CCn2nc(C)cc2C)c(C)c1	16	-5	-0.0078	0.67	5	77	·	·
CCOC(=O)c1cn2c3c(c(F)c(F)c(F)c3c1=O)SC(N1CCCC1)=N2	15	-4	-0.33	-0.31	2	7	·	·
CCOc1ccc(CNC(=O)CCn2c(=O)oc3ccccc32)cc1OC	16	-13	0.26	0.0016	8	82	·	·
CC1(C)Cc2c(C#N)c(SCCOc3ccccc3)nc(N3CCOCC3)c2CO1	·	-4	-0.33	4.1*	-12	61	-9.7	?
COc1cc(OC)c(-c2nnc(-c3ccc(OC)c(OC)c3OC)o2)cc1OC	16	-6	-0.34	4.5*	2	86	-30*	-60
COc1ccc(C2C(C(=O)c3sc(C)nc3C)=C(O)C(=O)N2CCCn2ccnc2)cc1 (configuration not stated)	2	2	1.8	-1	-12	88	·	·
Cc1cccc(NC(=O)c2oc3ccc(S(=O)(=O)N4CCOCC4)cc3c2C)c1C	12	-10	-1.3	9.5*	33	91	?	-32
O=C(O)CCC(=O)Nc1ccc(Br)cn1	4	-3	-0.44	0.38	-28	111	·	·
COCC(C)NS(=O)(=O)c1ccc(NC(=O)C(Cc2ccccc2)NC(N)=O)cc1 (configuration not stated)	12	2	-0.076	0.2	-1	110	·	·
CCOC(=O)C1CCCN(CCC(=O)Nc2ccc(F)c(F)c2)C1 (configuration not stated)	-7	-12	-1.4	5.8*	26	104	9.2	-28
CC(=O)Nc1ccccc1OCC(=O)c1cc(C)n(Cc2cccs2)c1C	55*	-25	-2.4	3.1*	5	69	22	-33
O=c1oc2c3c4c(cc2c(C(F)(F)F)c1CCN1CCOCC1)CCCN4CCC3	·	-14	-2.9*	277*	-11	165	1525*	1404*
CCOc1ccc(CC(=O)Nc2c(C(N)=O)oc3ccc(Br)cc23)cc1OCC	2	-3	-0.33	3.1*	8	·	-19	-24
CCOc1ccc(CCNC(=O)C2CCC(=O)N2C2CCCCC2)cc1OCC (configuration not stated)	10	-2	0.44	1.3	25	92	·	·
N=c1oc2c3c4c(cc2cc1C(=O)Nc1ccccc1)CCCN4CCC3	3	6	-15*	221*	12	80	3358*	2806*
CN1CCCN(C(=O)Cc2c(Cl)cccc2Cl)c2nc3ccccc3nc21	12	-1	0.19	-0.5	21	86	·	·
Cc1cccc(-c2nc(CSCC(=O)N3CCN(c4ccccn4)CC3)c(C)o2)c1	35	-15	-3.7*	3.8*	24	91	-10	?
SMILES	HEK293 NFkB inh	Cdc25B block	M1 antagonist	M1 agonist	MKP-1 inh	HER2 expr 66K	M1 agonist conf	M4 agonist ctr
O=C(CCCn1c(=O)oc2ccccc21)N1CCc2ccccc2C1	22	-4	0.33	1.3	10	·	·	·
COc1cccc(C(=O)CSc2nnc(-c3cc(OC)cc(OC)c3)o2)c1	2	1	-0.1	-0.25	-19	85	·	·
CCCCS(=O)(=O)/C=C\C1C2C=CC(C2)C1S(=O)(=O)CCCC (configuration not stated)	22	-12	0.22	-0.018	7	108	·	·
C#CC1(O)CC(C)N(C)C(C)C1 (configuration not stated)	3	0	0.28	2.4*	-4	81	-11	-24
CC(C)n1c(N2CCN(CC(=O)NCc3cccs3)CC2)nc2ccccc21	5	18	0.0099	1.5	24	82	·	·
COc1ccc(CCNC(=O)Cn2c(=O)n(Cc3ccco3)c(=O)c3ccc(Cl)cc32)cc1OC	12	-9	·	·	7	75	·	·
CC(C)c1nc(SCC(=O)N2CCN(c3ccccc3)CC2)c2c(=O)n(C)c(=O)n(C)c2n1	4	-11	-3.6*	5.7*	17	97	?	-49
Cc1ccc2[nH]c3c(c2c1)CN(C(=O)CN1CCN(c2ccccn2)CC1)CC3	·	9	0.71	8.1	-5	239	·	·
Cc1cc(-n2c(C)cc(C(=O)COc3ccc4ccc(=O)oc4c3)c2C)no1	7	-6	-0.25	6.2*	29	99	?	-40
Cc1cc(C(=O)Nc2sc3c(c2C#N)CCC3)no1	-44	3	0.77	0.31	24	78	·	·
COc1ccc(C2C(C#N)=C(N)N3C(=C2C#N)Sc2ccccc23)cc1 (configuration not stated)	1	1	-1.5	46*	18	69	131*	92
c1ccc(Cn2nnnc2C(c2cccnc2)N2CCN(c3ccccc3)CC2)cc1 (configuration not stated)	14	-15	-1.1	6.1*	8	95	?	?
CCCC(=O)Nc1cccc(C(=O)Nc2nccs2)c1	16	-8	-0.35	2.9	6	57	·	·
CC(C(=O)OCc1nnc(-c2ccccc2)o1)N1C(=O)c2ccccc2C1=O (configuration not stated)	8	-11	-0.031	-2.2*	8	78	-3.9	-31
CCc1[nH]nc2c1C1(CCN(C(=O)c3ccccc3)CC1)C(C#N)=C(N)O2	-2	-9	0.29	0.39	5	88	·	·
COCCn1c(-c2ccccc2)nc2oc3ccccc3c(=O)c2c1=O	12	-16	0.066	2.4*	-14	65	-25*	-96*
CCCCc1ccc(C2C(C#N)=C(N)SC(N)=C2C#N)s1	6	-4	-1.1	-1.8	-6	149	·	·

Screens: PubChem BioAssay, several laboratories
